Reference: ChEMBL document CHEMBL3804821, “Design and synthesis of some novel 4-Chloro-N-(4-(1-(2-(2-cyanoacetyl)hydrazono)ethyl)phenyl) benzenesulfonamide derivatives as anticancer and radiosensitizing agents” (Eur J Med Chem, 2016)

Experiments:
[1] = test system: HepG2; assay: Cytotoxicity against human HepG2 cells assessed as surviving fraction at 12.5 uM after 48 hrs by SRB assay relative to control; format: functional
Method in brief: (§1)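 Cells seeded at 10^4/well and allowed to attach for 24 h. Compounds dissolved in DMSO, diluted with saline, and added at 12.5, 25, 50 and 100 µM in triplicate wells. Exposure 48 h, 37 °C, 5% CO2. Cells then TCA-fixed and stained 30 min with 0.4% SRB in 1% acetic acid, washed four times with 1% acetic acid, and dye recovered in Tris-EDTA. Absorbance read and surviving fraction plotted against concentration to obtain IC50.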

[2] = test system: HepG2; assay: Cytotoxicity against human HepG2 cells assessed as surviving fraction at 25 uM after 48 hrs by SRB assay relative to control; format: functional; method in brief: as §1
[3] = test system: HepG2; assay: Cytotoxicity against human HepG2 cells assessed as surviving fraction at 50 uM after 48 hrs by SRB assay relative to control; format: functional; method in brief: as §1
[4] = test system: HepG2; assay: Cytotoxicity against human HepG2 cells assessed as surviving fraction at 100 uM after 48 hrs by SRB assay relative to control; format: functional; method in brief: as §1
[5] = test system: HepG2; assay: Cytotoxicity against human HepG2 cells assessed as cell viability after 48 hrs by SRB assay; format: functional, cell-based; conditions: HepG2, 48 h; method in brief: as §1
[6] = test system: HepG2; assay: Cytotoxicity against human HepG2 cells assessed as surviving fraction at 12.5 uM treated for 2 hrs followed by gamma irradiation of 8 Gy with dosage rate of 0.758 rad/sec for 17.73 mins measured after 48 hrs by SRB assay relative to control; format: functional
Method in brief: (§2)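 Cells seeded at 10^4/well for 24 h, then given compound at 12.5, 25, 50 or 100 µM. After 2 h, a single 8 Gy γ-ray dose was delivered (0.758 rad/sec, 17.73 min). Cells fixed 48 h after irradiation and stained with 0.4% SRB in 1% acetic acid, read at 570 nm. Surviving fraction reported as mean ± standard error and analysed by 1-way ANOVA; IC50 taken from the survival curve.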

[7] = test system: HepG2; assay: Cytotoxicity against human HepG2 cells assessed as surviving fraction at 25 uM treated for 2 hrs followed by gamma irradiation of 8 Gy with dosage rate of 0.758 rad/sec for 17.73 mins measured after 48 hrs by SRB assay relative to control; format: functional; method in brief: as §2
[8] = test system: HepG2; assay: Cytotoxicity against human HepG2 cells assessed as surviving fraction at 50 uM treated for 2 hrs followed by gamma irradiation of 8 Gy with dosage rate of 0.758 rad/sec for 17.73 mins measured after 48 hrs by SRB assay relative to control; format: functional; method in brief: as §2
[9] = test system: HepG2; assay: Cytotoxicity against human HepG2 cells assessed as surviving fraction at 100 uM treated for 2 hrs followed by gamma irradiation of 8 Gy with dosage rate of 0.758 rad/sec for 17.73 mins measured after 48 hrs by SRB assay relative to control; format: functional; method in brief: as §2
[10] = test system: HepG2; assay: Cytotoxicity against human HepG2 cells assessed as cell viability treated for 2 hrs followed by gamma irradiation of 8 Gy with dosage rate of 0.758 rad/sec for 17.73 mins measured after 48 hrs by SRB assay; format: functional, cell-based; conditions: HepG2, light or radiation study; method in brief: as §2
[11] = test system: HepG2; assay: Potency index, ratio of doxorubicin IC50 to compound IC50 for human HepG2 cells; format: functional

**Q.** Which Ratio [1] does the source give for `CCOC(=O)c1c(-c2ccc([N+](=O)[O-])cc2)c(C#N)c(=O)n(/N=C(\C)c2ccc(NS(=O)(=O)c3ccc(Cl)cc3)cc2)c1N` here?
**A.** 0.713

**Q.** What about the Ratio [2] of the same compound?
**A.** 0.586

**Q.** And the Ratio [3]?
**A.** 0.483

**Q.** What about the Ratio [4] of the same compound?
**A.** 0.212

**Q.** And the IC50 [5]?
**A.** 41.1 µM

**Q.** Which Ratio [1] does the source give for `CCOC(=O)c1c(-c2ccc(OC)cc2)c(C#N)c(=O)n(/N=C(\C)c2ccc(NS(=O)(=O)c3ccc(Cl)cc3)cc2)c1N` here?
**A.** 0.651

**Q.** And the Ratio [2]?
**A.** 0.637

**Q.** And the Ratio [3]?
**A.** 0.613

**Q.** And the Ratio [4]?
**A.** 0.147

**Q.** What about the IC50 [5] of the same compound?
**A.** 61.7 µM

**Q.** For `CCOC(=O)c1c(-c2ccccc2Cl)c(C#N)c(=O)n(/N=C(\C)c2ccc(NS(=O)(=O)c3ccc(Cl)cc3)cc2)c1N`, which Ratio [1] is on record?
**A.** 0.488

**Q.** And the Ratio [2]?
**A.** 0.545

**Q.** And the Ratio [3]?
**A.** 0.342

**Q.** What about the Ratio [4] of the same compound?
**A.** 0.192

**Q.** What about the IC50 [5] of the same compound?
**A.** 11.4 µM

**Q.** What does the source list for `CCOC(=O)c1c(-c2ccco2)c(C#N)c(=O)n(/N=C(\C)c2ccc(NS(=O)(=O)c3ccc(Cl)cc3)cc2)c1N`?
**A.** Ratio [1]: 0.413; Ratio [2]: 0.367; Ratio [3]: 0.37; Ratio [4]: 0.342; IC50 [5]: 10.3 µM; Ratio [6]: 0.32; Ratio [7]: 0.22; Ratio [8]: 0.1; Ratio [9]: 0.1; IC50 [10]: 8.8 µM

**Q.** Which results are given for `CCOC(=O)c1c(-c2ccccc2OC)c(C#N)c(=O)n(/N=C(\C)c2ccc(NS(=O)(=O)c3ccc(Cl)cc3)cc2)c1N`?
**A.** Ratio [1]: 0.489; Ratio [2]: 0.129; Ratio [3]: 0.105; Ratio [4]: 0.087; IC50 [5]: 11.4 µM

**Q.** For `CCOC(=O)c1c(-c2ccc(C)cc2)c(C#N)c(=O)n(/N=C(\C)c2ccc(NS(=O)(=O)c3ccc(Cl)cc3)cc2)c1N`, which Ratio [1] is on record?
**A.** 0.264

**Q.** What about the Ratio [2] of the same compound?
**A.** 0.25

**Q.** And the Ratio [3]?
**A.** 0.214

**Q.** What about the Ratio [4] of the same compound?
**A.** 0.107

**Q.** And the IC50 [5]?
**A.** 8.38 µM

**Q.** And the Ratio [6]?
**A.** 0.18

**Q.** What about the Ratio [7] of the same compound?
**A.** 0.15

**Q.** And the Ratio [8]?
**A.** 0.12

**Q.** What about the Ratio [9] of the same compound?
**A.** 0.11

**Q.** And the IC50 [10]?
**A.** 7.3 µM

**Q.** Which results are given for `COc1cccc2c1C(=O)c1c(O)c3c(c(O)c1C2=O)C[C@@](O)(C(=O)CO)C[C@@H]3O[C@H]1C[C@H](N)[C@H](O)[C@H](C)O1` [DOXORUBICIN]?
**A.** Ratio [1]: 0.551; Ratio [2]: 0.48; Ratio [3]: 0.139; Ratio [4]: 0.13

**Q.** Which Ratio [1] does the source give for `CCOC(=O)c1c(-c2ccccc2)c(C#N)c(=O)n(/N=C(\C)c2ccc(NS(=O)(=O)c3ccc(Cl)cc3)cc2)c1N` here?
**A.** 0.617

**Q.** And the Ratio [2]?
**A.** 0.287

**Q.** And the Ratio [3]?
**A.** 0.212

**Q.** And the Ratio [4]?
**A.** 0.179

**Q.** And the IC50 [5]?
**A.** 16.8 µM

**Q.** For `C/C(=N\NC(=O)C(C#N)C(=S)S)c1ccc(NS(=O)(=O)c2ccc(Cl)cc2)cc1` (stereo not given), which Ratio [1] is on record?
**A.** 0.542

**Q.** What about the Ratio [2] of the same compound?
**A.** 0.448

**Q.** What about the Ratio [3] of the same compound?
**A.** 0.387

**Q.** And the Ratio [4]?
**A.** 0.248

**Q.** What about the IC50 [5] of the same compound?
**A.** 17.5 µM

**Q.** `CCO/C=C(\C#N)C(=O)N/N=C(\C)c1ccc(NS(=O)(=O)c2ccc(Cl)cc2)cc1` was tested. Which Ratio [1] did it give?
**A.** 0.556

**Q.** What about the Ratio [2] of the same compound?
**A.** 0.406

**Q.** What about the Ratio [3] of the same compound?
**A.** 0.228

**Q.** What about the Ratio [4] of the same compound?
**A.** 0.222

**Q.** And the IC50 [5]?
**A.** 16.8 µM

**Q.** How did the Ratio [1] turn out when `C/C(=N\NC(=O)CC#N)c1ccc(NS(=O)(=O)c2ccc(Cl)cc2)cc1` was run?
**A.** 0.18

**Q.** What about the Ratio [2] of the same compound?
**A.** 0.159

**Q.** What about the Ratio [3] of the same compound?
**A.** 0.078

**Q.** What about the Ratio [4] of the same compound?
**A.** 0.064

**Q.** What about the IC50 [5] of the same compound?
**A.** 8 µM

**Q.** What about the “Ratio IC50” value [11] of the same compound?
**A.** 4

**Q.** What about the Ratio [6] of the same compound?
**A.** 0.26

**Q.** What about the Ratio [7] of the same compound?
**A.** 0.25

**Q.** What about the Ratio [8] of the same compound?
**A.** 0.12

**Q.** And the Ratio [9]?
**A.** 0.11

**Q.** What about the IC50 [10] of the same compound?
**A.** 6.5 µM

**Q.** Which Ratio [1] does the source give for `C/C(=N\NC(=O)/C(C#N)=C/N(C)C)c1ccc(NS(=O)(=O)c2ccc(Cl)cc2)cc1` here?
**A.** 0.642

**Q.** What about the Ratio [2] of the same compound?
**A.** 0.386

**Q.** And the Ratio [3]?
**A.** 0.311

**Q.** What about the Ratio [4] of the same compound?
**A.** 0.281

**Q.** What about the IC50 [5] of the same compound?
**A.** 19.4 µM

**Q.** What does the source list for `CCOC(=O)c1c(-c2cccc([N+](=O)[O-])c2)c(C#N)c(=O)n(/N=C(\C)c2ccc(NS(=O)(=O)c3ccc(Cl)cc3)cc2)c1N`?
**A.** Ratio [1]: 0.661; Ratio [2]: 0.524; Ratio [3]: 0.381; Ratio [4]: 0.298; IC50 [5]: 29.7 µM

**Q.** `CCOC(=O)c1c(/C=C/c2ccccc2)c(C#N)c(=O)n(/N=C(\C)c2ccc(NS(=O)(=O)c3ccc(Cl)cc3)cc2)c1N` was tested. Which Ratio [1] did it give?
**A.** 0.414

**Q.** And the Ratio [2]?
**A.** 0.336

**Q.** And the Ratio [3]?
**A.** 0.275

**Q.** What about the Ratio [4] of the same compound?
**A.** 0.114

**Q.** What about the IC50 [5] of the same compound?
**A.** 10.7 µM

**Q.** With `CSC(SC)=C(C#N)C(=O)N/N=C(\C)c1ccc(NS(=O)(=O)c2ccc(Cl)cc2)cc1` as the compound, how does the Ratio [1] read?
**A.** 0.579

**Q.** What about the Ratio [2] of the same compound?
**A.** 0.44

**Q.** What about the Ratio [3] of the same compound?
**A.** 0.329

**Q.** And the Ratio [4]?
**A.** 0.266

**Q.** What about the IC50 [5] of the same compound?
**A.** 19.4 µM

**Q.** With `CCOC(=O)c1c(-c2ccc(Cl)cc2)c(C#N)c(=O)n(/N=C(\C)c2ccc(NS(=O)(=O)c3ccc(Cl)cc3)cc2)c1N` as the compound, how does the Ratio [1] read?
**A.** 0.555

**Q.** What about the Ratio [2] of the same compound?
**A.** 0.463

**Q.** What about the Ratio [3] of the same compound?
**A.** 0.394

**Q.** And the Ratio [4]?
**A.** 0.314

**Q.** And the IC50 [5]?
**A.** 20.2 µM

**Q.** Which results are given for `CCOC(=O)c1c(-c2ccc(N(C)C)cc2)c(C#N)c(=O)n(/N=C(\C)c2ccc(NS(=O)(=O)c3ccc(Cl)cc3)cc2)c1N`?
**A.** Ratio [1]: 0.653; Ratio [2]: 0.432; Ratio [3]: 0.396; Ratio [4]: 0.196; IC50 [5]: 21 µM

**Q.** `CCOC(=O)c1c(-c2ccc3c(c2)OCO3)c(C#N)c(=O)n(/N=C(\C)c2ccc(NS(=O)(=O)c3ccc(Cl)cc3)cc2)c1N` was tested. Which Ratio [1] did it give?
**A.** 0.691

**Q.** And the Ratio [2]?
**A.** 0.606

**Q.** What about the Ratio [3] of the same compound?
**A.** 0.373

**Q.** What about the Ratio [4] of the same compound?
**A.** 0.134

**Q.** And the IC50 [5]?
**A.** 37 µM
